GPR7 antag – blocks human GPR7 receptor signaling. GPR7-expressing cells, fluorescence antagonist assay. inhibition, % at 4.4 µM. actives 1.1% (n = 290,000). AID 1861; in the data active means inhibition above about 16%, passing the limit was not always enough;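 further: cells stimulated with the agonist NPW; 0% = agonist with vehicle and 100% = vehicle without agonist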
Target sequence (P48145 whole entry, looked up): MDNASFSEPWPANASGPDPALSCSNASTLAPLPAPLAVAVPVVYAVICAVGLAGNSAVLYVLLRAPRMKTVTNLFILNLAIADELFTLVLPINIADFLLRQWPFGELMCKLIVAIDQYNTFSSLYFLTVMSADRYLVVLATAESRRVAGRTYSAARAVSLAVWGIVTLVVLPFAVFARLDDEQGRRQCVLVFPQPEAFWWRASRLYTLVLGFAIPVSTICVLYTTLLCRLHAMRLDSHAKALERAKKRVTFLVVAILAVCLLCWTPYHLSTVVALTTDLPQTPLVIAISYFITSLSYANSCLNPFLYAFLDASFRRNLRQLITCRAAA
CHO parental Ca – counter-screen for OX1R antagonists: effect in parental CHO cells. parental CHO-K1, ATP-induced calcium, Fluo-8 fluorescence. inhibition, % at 5.6 µM. actives 0.63% (n = 330,000). AID 463079;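 active means inhibition above that plate's mean sample inhibition plus 3 SD, cut at about 26% in these data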;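 further: 0% = ATP-challenged DMSO wells and 100% = DMSO wells without ATP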
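Material: parental CHO cells / Compound: single nominal dose of 5.6 µM per compound / Signal: Fluo-8 fluorescence / Replicates: singlicate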
OX1R antag-1 – blocks the human orexin 1 receptor; actives 0.43% (n = 330,000); O43613; AID 434989; inhibition, % at 5 µM; CHO/OX1R cells, Fluo-8 calcium fluorescence, orexin A;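 active means inhibition above its plate's threshold, mean inhibition of all tested compounds on the plate plus 3 SD, cut at about 37% in these data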;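 further: 0% = orexin A challenge wells and 100% = SB-334867-A antagonist wells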
Target sequence (O43613 whole entry, looked up): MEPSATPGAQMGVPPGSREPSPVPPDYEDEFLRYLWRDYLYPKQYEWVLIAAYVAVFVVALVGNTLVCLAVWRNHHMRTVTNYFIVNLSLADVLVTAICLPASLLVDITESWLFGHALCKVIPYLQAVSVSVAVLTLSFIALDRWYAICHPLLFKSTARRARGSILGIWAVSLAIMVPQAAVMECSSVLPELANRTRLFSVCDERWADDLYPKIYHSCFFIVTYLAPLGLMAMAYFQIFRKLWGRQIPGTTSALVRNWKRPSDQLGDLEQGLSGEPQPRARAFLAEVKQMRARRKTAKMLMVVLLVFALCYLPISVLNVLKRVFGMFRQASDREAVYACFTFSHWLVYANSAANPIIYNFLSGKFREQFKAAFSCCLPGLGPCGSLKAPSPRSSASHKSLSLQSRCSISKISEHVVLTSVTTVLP
OX1R antag-2 – blocks the human orexin 1 receptor; O43613; OX1R-expressing cells, FRET antagonist read-out; inhibition, % at 6.6 µM; actives 1.8% (n = 330,000); AID 485270; in the data active means inhibition mostly above about 38%, no sharp cut-off; inactive means mostly below about 40%;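 further: 0% = agonist challenge alone and 100% = reference antagonist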
MPTP inh – permeability transition pore inhibition; isolated mouse mitochondria, Ca2+ swelling absorbance, 30 min; inhibition, % at 10 µM; actives 1.4% (n = 360,000); AID 602449;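 active means inhibition of 50% or more, scaled per plate between neutral and stimulator controls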;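 further: 0% = DMSO wells given calcium and 100% = 1 mM EGTA wells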
OX1R Ca confirm – confirmation of human orexin 1 receptor antagonists. shares compounds with OX1R antag-1. CHO/OX1R cells, orexin A calcium Fluo-8 fluorescence. inhibition, % at 5 µM. actives 38% (n = 1,100). AID 492963; in the data active means inhibition above about 29%;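 further: 0% = agonist challenge alone and 100% = reference antagonist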
CHO Ca triplic – counter-screen: parental CHO calcium response change, triplicate; shares compounds with OX1R antag-1; parental CHO-K1, ATP-induced calcium, Fluo-8 fluorescence; inhibition, % at 5.6 µM; actives 9.3% (n = 1,100); AID 492965;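 active means inhibition above a per-plate limit, the mean inhibition of that plate's test compounds plus 3 SD, cut at about 25% in these data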;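 further: 0% = ATP challenge with DMSO and 100% = DMSO without ATP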
Active calls of the source: *; / = no result shown. In the library only some 3.8% were active in any assay of this set; here they are far more common.

SMILES | GPR7 antag | CHO parental Ca | OX1R antag-1 | OX1R antag-2 | MPTP inh | OX1R Ca confirm | CHO Ca triplic
O=C(CCCNS(=O)(=O)c1cccc2nsnc12)N1CCCCC1 | 4.8 | 3.1 | -13.6 | 50.6 | -0.7 | / | /
O=C(Nc1cccc(C(F)(F)F)c1)Nc1nnc([C@H]2C[C@H](O)[C@@H](CO)O2)s1 | / | / | / | / | -0.8 | / | /
O=[N+]([O-])c1ccc(N/N=C/c2ccc[nH]2)cc1 | -3.7 | 17.6 | 13.2 | 14.5 | 9.7 | / | /
Cc1ccc(S(=O)(=O)N(C)c2ccc(OC(=O)c3cccs3)cc2)cc1 | / | 9.3 | 37.2 | 6.0 | -0.8 | -4.7 | -2.7
O=c1[nH]nc(Cc2ccc(-c3ccccc3Cl)o2)c2ccccc12 | -15.2 | 23.8 | 46.9* | 64.3 | 35.2 | 4.5 | -5.8
Cc1ccc(C(=O)Nc2ccc3cn[nH]c3c2)cc1S(=O)(=O)N1CCOCC1 | -11.5 | -13.3 | -4.9 | 8.5 | 1.7 | / | /
CC1Cc2ccccc2N1S(=O)(=O)c1cccc(C(=O)NCCCO)c1 (configuration not stated) | -5.4 | -28.0 | -24.4 | 10.2 | -4.6 | / | /
COc1ccc(NC(=O)CN(C)C(=O)CNC(=O)c2ccc(C)s2)cc1 | / | -13.7 | 1.7 | 13.6 | -1.6 | / | /
O=C(NNc1ccc([N+](=O)[O-])cc1)Nc1ccccc1 | -10.0 | -0.1 | 0.4 | 32.1 | 2.0 | / | /
CCn1c2ccccc2c2cc(NC(=O)c3coc(=O)c(Br)c3)ccc21 | -13.7 | -4.1 | -16.3 | 14.8 | 8.5 | / | /
CSc1ncccc1C(=O)Nc1ccc(OC(F)(F)F)cc1 | 8.5 | -1.4 | 3.1 | 12.6 | 0.8 | / | /
CN(C(=O)c1ccc(OC2CCN(C(=O)c3cccnc3)CC2)cc1)C1CCCCC1 | -5.6 | -8.3 | -9.1 | 3.2 | 1.3 | / | /
Cc1ccc(F)cc1C(=O)N1CCCC(c2cc(C(=O)Nc3ccccc3Cl)no2)C1 (configuration not stated) | / | / | / | / | 0.7 | / | /
COc1ccc(CCn2c(=N)c(S(=O)(=O)c3ccccc3)cc3c(=O)n4ccccc4nc32)cc1 | 2.4 | -5.9 | -13.7 | 8.4 | -0.5 | / | /
COc1ccc(NS(=O)(=O)c2ccc(O)c(C(=O)OCC(=O)NC(C)C3CC4CCC3C4)c2)cc1 (configuration not stated) | -3.1 | -38.4 | -23.7 | -1.7 | -0.1 | / | /
CC1=CC(C)(C)N(S(=O)(=O)c2ccc(C)cc2)c2ccc(C)cc21 | 14.1 | -0.3 | 40.4 | 23.3 | 1.7 | -4.3 | 55.6*
COc1ccc2c(n1)Sc1nc3ccccc3nc1N2 | 16.6 | 24.3 | 34.9 | 29.5 | 1.6 | 47.3* | 37.3*
COc1cccc(NC(=O)CCNC(=O)c2ccccc2Cl)c1 | -11.9 | 11.8 | -20.0 | 5.5 | 0.8 | / | /
Cc1ccc(S(=O)(=O)N[C@@H](C)CO)cc1 | / | / | / | / | -0.5 | / | /
Cc1cccc(N/C=C/c2onc(C)c2[N+](=O)[O-])c1 | 8.6 | -4.5 | -10.1 | 28.4 | 13.6 | / | /
Cc1cccc(Nc2ncnc3ccc(Br)cc23)c1 | -18.6 | -25.9 | -41.9 | 20.0 | 8.5 | / | /
O=[N+]([O-])c1ccc(Cl)cc1CNc1ccc(F)c(F)c1 | -13.1 | -11.2 | 37.8 | 20.9 | 4.8 | 1.4 | -3.6
CC(NCC(=O)Nc1cc(S(=O)(=O)N2CCCCCC2)ccc1Cl)c1ccccc1 (configuration not stated) | -21.8 | 21.5 | 27.3 | 23.8 | -0.3 | 27.9 | 26.1*
O=C(CCn1c(=S)oc2ccccc21)NCCC1=CCCCC1 | -1.3 | -21.4 | -27.0 | 15.8 | 1.7 | / | /
CCc1ccc(NC(=S)Nc2cc(C(=O)O)ccc2N2CC3CC(C2)c2cccc(=O)n2C3)cc1 (configuration not stated) | -4.5 | -9.6 | -3.8 | 9.6 | -0.3 | / | /
SMILES | GPR7 antag | CHO parental Ca | OX1R antag-1 | OX1R antag-2 | MPTP inh | OX1R Ca confirm | CHO Ca triplic
COC(=O)CSc1nc(-c2ccccc2)nc2ccc(F)cc12 | -5.5 | -20.1 | -32.8 | 16.9 | 0.3 | / | /
CC(=O)Nc1ccc(C2=NNC(=Nc3cccc(S(=O)(=O)N(C)C)c3)SC2)cc1 | 0.0 | -8.6 | 34.2* | 14.4 | -0.1 | 38.0* | -2.7
O=C(NCCN1CCOCC1)c1ccc(Cl)c([N+](=O)[O-])c1 | -11.2 | -5.0 | -7.7 | 11.6 | 0.2 | / | /
Cc1ccccc1NC(=O)CN1C(=O)NC2(CCc3ccccc32)C1=O (configuration not stated) | / | -4.1 | -23.3 | -5.1 | -1.9 | / | /
O=C(COC(=O)C1CC(O)CN1S(=O)(=O)c1ccccc1[N+](=O)[O-])c1ccc[nH]1 (configuration not stated) | / | -11.2 | -8.8 | 8.9 | 0.5 | / | /
CC(C)(C)NC(=O)COC(=O)c1ccc(NC(=O)CC#N)cc1 | -23.0 | 1.4 | 26.6 | 6.2 | 0.3 | 4.8 | -4.5
Cc1cc(Cl)ccc1OCC(=O)NCc1ccncc1 | 10.2 | -11.1 | -6.2 | 1.6 | 0.8 | / | /
CCC(Oc1ccccc1)C(=O)OCC(=O)Nc1sccc1C(N)=O (configuration not stated) | / | 0.5 | 43.8* | 13.4 | 0.2 | 17.1 | 17.6
CCN(CC)S(=O)(=O)c1cccc(C(=O)/C=C2/N(C)c3ccccc3C2(C)C)c1 | -5.8 | 13.3 | 27.2 | 26.7 | 11.8 | -0.3 | 7.6
COCCn1c(=O)[nH]c2cc(C(=O)N3CCN(c4cccc(Cl)c4)CC3)ccc2c1=O | -3.7 | 12.7 | 25.1 | 6.6 | -3.6 | -2.3 | -1.0
COC(=O)[C@@H](NC(=O)NC1CCCCC1C)C(C)C (some centres not stated) | -0.8 | -12.7 | -2.6 | 0.0 | -0.1 | / | /
O=C1CN(C(=O)CCCc2c[nH]c3ccccc23)c2ccccc2N1 | 0.4 | -3.8 | 59.2* | 35.5 | -1.6 | 29.5* | 1.0
Cc1cc(OCC(=O)N(C)C2CCCCC2)cc(C)c1Cl | -1.4 | 8.7 | 25.6 | 37.4 | 2.1 | 14.4 | -5.0
COc1ccc(NC(=O)CCCCCn2nnc3ccccc3c2=O)cc1OC | -10.8 | -15.7 | -25.3 | 13.5 | -0.2 | / | /
O=S(=O)(NCc1ccccc1)c1ccc(S(=O)(=O)N(Cc2ccccn2)C2CCCC2)cc1 | 0.0 | -4.8 | 50.2* | 33.3 | 4.0 | 15.7 | -9.3
COc1ccccc1OCc1cc(C(=O)NCc2ccc(N3CCCC3=O)cc2)no1 | -0.5 | -17.0 | -9.7 | 14.2 | 1.9 | / | /
CCCCC(c1nnnn1C1CCCC1)N1CCN(C2CCCC2)CC1 (configuration not stated) | 22.6 | -16.1 | -36.4 | 19.0 | 0.1 | / | /
Cc1cnn2c(C3CC3)ccnc12 | 3.1 | 2.8 | 22.4 | 10.4 | -1.0 | 1.8 | -6.0
O=C(Nc1ccc2c(c1)OCO2)Nc1ccc2c(c1)OCO2 | -13.3 | -2.3 | -8.3 | 4.7 | 1.6 | / | /

Screening results as filed in PubChem.
